Measurements published in ChEMBL document CHEMBL1275449, “Potent in vitro antifungal activities of naturally occurring acetylenic acids” (Antimicrob Agents Chemother, 2008).
The source made the active and inactive calls. The calls are words filed in the database; no cut-off is given here.

Tests used:
[1] = test system: Candida albicans; assay: Antifungal activity against Fluconazole resistant Candida albicans isolate 1 at 178.6 uM after 48 hrs by CLSI method; format: functional, organism-based
In short: (§1)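 Candida in CLSI broth microdilution. Saline colony suspension set to 1.5 × 10³ CFU/ml (final) in MOPS-buffered RPMI 1640, pH 7.0. Test agent given as twofold serial dilutions in 20% DMSO-saline, duplicate wells. 35°C for 48 h. Growth read as OD530 before and after incubation. Percent inhibition scored at the highest test concentration.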

[2] = test system: Aspergillus fumigatus; assay: Antifungal activity against Aspergillus fumigatus ATCC 90906 at 178.6 uM after 48 hrs by CLSI method; format: functional, organism-based
[3] = test system: Aspergillus flavus; assay: Antifungal activity against Aspergillus flavus ATCC 204304 at 178.6 uM after 48 hrs by CLSI method; format: functional, organism-based
[4] = test system: Pichia kudriavzevii; assay: Antifungal activity against Candida krusei ATCC 6258 after 48 hrs by CLSI method; format: functional, organism-based; settings: ATCC 6258, 48 h
In short: (§2)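 Candida inocula came from 24–72-h SD agar colonies suspended in saline. They were diluted by OD630 standard curve into RPMI 1640 (0.2% dextrose, 0.03% glutamine, 0.165 M MOPS, pH 7.0) to 1.5 × 10³ CFU/ml. Compounds were run as 11 twofold dilutions in 20% DMSO-saline, in duplicate, at 35°C for 48 h, with OD530 read before and after. Percent growth at the top concentration, IC50, MIC, and MFC (SD agar plating) were derived.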

[5] = test system: Trichophyton mentagrophytes; assay: Antifungal activity against Trichophyton mentagrophytes ATCC 9533 at 178.6 uM after 5 days by CLSI method; format: functional, organism-based
[6] = test system: LLC-PK1; assay: Cytotoxicity against pig LLC-PK1 cells up to 32 uM by neutral red method; format: cell-based, Sus scrofa
In short: (§3)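 Neutral red uptake cytotoxicity, top concentration 32 μM.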

[7] = test system: Candida parapsilosis; assay: Antifungal activity against Candida parapsilosis ATCC 22019 at 178.6 uM after 48 hrs by CLSI method; format: functional, organism-based
In short: (§4)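 Yeast suspensions made from 3-5 colonies off 24-72 h SD agar plates in saline. They were diluted by OD630 standard curve in RPMI 1640 (0.2% dextrose, 0.03% glutamine, 0.165 M MOPS, pH 7.0) to 1.5 × 10³ CFU/ml. Twofold dilutions (11 concentrations, 20% DMSO-saline) run in duplicate. OD530 read before and after 35°C, 48 h. Line values are top test concentrations; no-growth endpoints give MIC/MFC.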

[8] = test system: Candida albicans; assay: Antifungal activity against Candida albicans ATCC 32354 at 178.6 uM after 48 hrs by CLSI method; format: functional, organism-based; in short: as §2
[9] = test system: Trichophyton rubrum; assay: Antifungal activity against Trichophyton rubrum ATCC 10218 by CLSI method; format: functional, organism-based
In short: (§5)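 Growth scraped from 1- to 6-week-old potato dextrose slants and filtered through Miracloth. Diluted in 5% Alamar blue-RPMI 1640 (MOPS pH 7.0) to 2.7 × 10⁴ CFU/ml. Eleven twofold dilutions in duplicate. Fluorescence at 544 nm excitation/590 nm emission read before and after 35°C, 5 days. IC50 fitted from percent growth. MIC taken as no detectable growth; MFC from clear or blue wells plated on PD agar.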

[10] = test system: Candida albicans; assay: Antifungal activity against Fluconazole resistant Candida albicans isolate 17 at 178.6 uM after 48 hrs by CLSI method; format: functional, organism-based; in short: as §1
[11] = test system: Aspergillus fumigatus; assay: Antifungal activity against Aspergillus fumigatus ATCC 204305 at 178.6 uM after 48 hrs by CLSI method; format: functional, organism-based
[12] = test system: KB; assay: Cytotoxicity against human KB cells up to 32 uM by neutral red method; format: cell-based; in short: as §3
[13] = test system: SK-OV-3; assay: Cytotoxicity against human SKOV3 cells up to 32 uM by neutral red method; format: cell-based; in short: as §3
[14] = test system: Trichophyton rubrum; assay: Antifungal activity against Trichophyton rubrum ATCC MYA-4438 at 178.6 uM after 5 days by CLSI method; format: functional, organism-based
[15] = test system: Candida albicans; assay: Antifungal activity against Candida albicans ATCC 14053 at 178.6 uM after 48 hrs by CLSI method; format: functional, organism-based
[16] = test system: Vero; assay: Cytotoxicity against African green monkey Vero cells up to 32 uM by neutral red method; format: cell-based; settings: chlorocebus sabaeus; in short: as §3
[17] = test system: Nakaseomyces glabratus; assay: Antifungal activity against Candida glabrata ATCC 90030 at 178.6 uM after 48 hrs by CLSI method; format: functional, organism-based; in short: as §2
[18] = test system: Trichophyton rubrum; assay: Antifungal activity against Trichophyton rubrum ATCC 10218 at 178.6 uM after 5 days by CLSI method; format: functional, organism-based
[19] = test system: Cryptococcus neoformans; assay: Antifungal activity against Cryptococcus neoformans ATCC 66031 after 72 hrs by CLSI method; format: functional, organism-based; settings: ATCC 66031, 72 h
In short: (§6)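 SD broth replaced RPMI because growth in RPMI was poor; other CLSI conditions were kept. Inoculum was 1.5 × 10³ CFU/ml from colonies on SD agar, checked by plating. Twofold serial dilutions (11 concentrations) in 20% DMSO-saline were tested in duplicate. OD530 was read before and after incubation at 35°C for 72 h. Percent growth gave IC50; the MIC is the lowest concentration with no detectable growth.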

[20] = test system: Aspergillus niger; assay: Antifungal activity against Aspergillus niger ATCC 16404 at 178.6 uM after 48 hrs by CLSI method; format: functional, organism-based
[21] = test system: Trichophyton mentagrophytes; assay: Antifungal activity against Trichophyton mentagrophytes ATCC MYA-4439 at 178.6 uM after 5 days by CLSI method; format: functional, organism-based
[22] = test system: Candida tropicalis; assay: Antifungal activity against Candida tropicalis ATCC 750 at 178.6 uM after 48 hrs by CLSI method; format: functional, organism-based; in short: as §4
[23] = test system: Candida albicans; assay: Antifungal activity against Candida albicans ATCC 90028 at 178.6 uM after 48 hrs by CLSI method; format: functional, organism-based; in short: as §2
[24] = test system: BT-549; assay: Cytotoxicity against human BT549 cells up to 32 uM by neutral red method; format: cell-based; in short: as §3
[25] = test system: SK-MEL; assay: Cytotoxicity against human SK-MEL cells up to 32 uM by neutral red method; format: cell-based; in short: as §3
[26] = test system: Candida albicans; assay: Antifungal activity against Candida albicans ATCC 200955 at 178.6 uM after 48 hrs by CLSI method; format: functional, organism-based; in short: as §2
[27] = test system: Trichophyton mentagrophytes; assay: Antifungal activity against Trichophyton mentagrophytes ATCC MYA-4439 by CLSI method; format: functional, organism-based; in short: as §5
[28] = test system: Candida albicans; assay: Antifungal activity against Candida albicans ATCC 60193 at 178.6 uM after 48 hrs by CLSI method; format: functional, organism-based; in short: as §2
[29] = test system: Cryptococcus neoformans; assay: Antifungal activity against Cryptococcus neoformans ATCC 66031 at 178.6 uM after 72 hrs by CLSI method; format: functional, organism-based; in short: as §6
[30] = test system: Cryptococcus neoformans; assay: Antifungal activity against Cryptococcus neoformans ATCC 90113 at 178.6 uM after 72 hrs by CLSI method; format: functional, organism-based; in short: as §6
[31] = test system: Trichophyton rubrum; assay: Antifungal activity against Trichophyton rubrum ATCC MYA-4438 by CLSI method; format: functional, organism-based; in short: as §5

## CCCCCCCCC#CCCCCCCCC(=O)O
[1]
  Activity: inactive
[2]
  Activity: inactive
[3]
  Activity: inactive
[4]
  IC50: > 179 µM
[5]
  Activity: inactive
[6]
  Activity: Non-toxic
[7]
  Activity: inactive
[8]
  Activity: inactive
[9]
  IC50: > 179 µM
[10]
  Activity: inactive
[11]
  Activity: inactive
[12]
  Activity: Non-toxic
[13]
  Activity: Non-toxic
[14]
  Activity: inactive
[15]
  Activity: inactive
[16]
  Activity: Non-toxic
[17]
  Activity: inactive
[18]
  Activity: inactive
[19]
  IC50: > 179 µM
[20]
  Activity: inactive
[21]
  Activity: inactive
[22]
  Activity: inactive
[23]
  Activity: inactive
[24]
  Activity: Non-toxic
[25]
  Activity: Non-toxic
[26]
  Activity: inactive
[27]
  IC50: > 179 µM
[28]
  Activity: inactive
[29]
  Activity: inactive
[30]
  Activity: inactive
[31]
  IC50: 80.2 µM
